Assays:
Format in all cases: cell-based
[1] = target: T1, Vitamin D3 receptor (Homo sapiens) (UniProt P11473); experiment: Downregulation of VDR expression in human MCF7 cells at 3 uM after 6 hrs by Western blot method relative to lamin B
T1 sequence (whole entry): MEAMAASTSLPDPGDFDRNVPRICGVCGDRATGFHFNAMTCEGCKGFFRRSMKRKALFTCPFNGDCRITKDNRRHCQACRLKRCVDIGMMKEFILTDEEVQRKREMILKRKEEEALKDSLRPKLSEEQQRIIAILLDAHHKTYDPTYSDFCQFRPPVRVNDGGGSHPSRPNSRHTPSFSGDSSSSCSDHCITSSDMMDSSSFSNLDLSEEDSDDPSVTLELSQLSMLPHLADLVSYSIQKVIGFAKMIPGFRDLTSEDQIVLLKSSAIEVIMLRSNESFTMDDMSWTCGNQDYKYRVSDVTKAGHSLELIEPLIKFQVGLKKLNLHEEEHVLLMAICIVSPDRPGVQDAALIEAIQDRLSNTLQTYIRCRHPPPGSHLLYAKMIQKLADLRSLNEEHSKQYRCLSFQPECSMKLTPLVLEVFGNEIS
How it was run: (§1)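 MCF-7 cells kept in DMEM with 10% FBS, kanamycin and 10 μg/mL insulin, then exposed to compounds for 6 h. Lysates made in SDS buffer (0.1 M Tris-HCl pH 8.0, 10% glycerol, 1% SDS), boiled, BCA-normalized and run on SDS-PAGE. Blots probed with anti-ERα, AR, AhR or VDR and β-actin or lamin B. Chemiluminescence quantified as target/loading-protein ratio; means ± S.E., n=3.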

[2] = target: T1, Vitamin D3 receptor (Homo sapiens); experiment: Downregulation of VDR expression in human MCF7 cells at 3 uM after 6 hrs in presence of proteasome inhibitor MG132 by Western blot method relative to lamin B; how it was run: as §1
[3] = target: T2, Aryl hydrocarbon receptor (Homo sapiens, UniProt P35869); experiment: Downregulation of AhR expression in human MCF7 cells at 3 uM after 6 hrs in presence of proteasome inhibitor MG132 by Western blot method relative to lamin B; conditions: mcf7, 6 h; how it was run: as §1
T2 sequence (P35869 whole entry): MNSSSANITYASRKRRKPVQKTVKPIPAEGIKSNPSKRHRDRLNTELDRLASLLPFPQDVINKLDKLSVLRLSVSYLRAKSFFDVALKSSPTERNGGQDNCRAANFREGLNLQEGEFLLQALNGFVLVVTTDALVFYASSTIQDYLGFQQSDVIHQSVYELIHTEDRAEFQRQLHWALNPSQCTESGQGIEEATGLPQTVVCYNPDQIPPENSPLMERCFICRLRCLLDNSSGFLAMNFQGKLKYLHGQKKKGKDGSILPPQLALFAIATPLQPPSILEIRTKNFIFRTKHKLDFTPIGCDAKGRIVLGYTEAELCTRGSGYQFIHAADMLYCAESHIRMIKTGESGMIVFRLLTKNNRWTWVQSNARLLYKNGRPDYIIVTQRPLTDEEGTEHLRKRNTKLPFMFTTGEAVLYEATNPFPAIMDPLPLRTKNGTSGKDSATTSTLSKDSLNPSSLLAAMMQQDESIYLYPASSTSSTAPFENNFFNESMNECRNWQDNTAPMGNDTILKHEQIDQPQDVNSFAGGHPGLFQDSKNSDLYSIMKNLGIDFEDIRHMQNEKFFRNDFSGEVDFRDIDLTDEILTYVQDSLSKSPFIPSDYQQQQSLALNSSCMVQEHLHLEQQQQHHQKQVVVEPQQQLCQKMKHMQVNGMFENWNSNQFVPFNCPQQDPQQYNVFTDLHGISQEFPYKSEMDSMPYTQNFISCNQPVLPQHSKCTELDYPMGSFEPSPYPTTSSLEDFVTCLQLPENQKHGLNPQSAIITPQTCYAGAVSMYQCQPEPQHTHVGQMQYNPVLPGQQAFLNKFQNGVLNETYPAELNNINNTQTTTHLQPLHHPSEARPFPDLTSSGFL

[4] = target: T3, Androgen receptor (Homo sapiens) (UniProt P10275); experiment: Downregulation of androgen receptor expression in human MCF7 cells at 3 uM after 6 hrs in presence of proteasome inhibitor MG132 by Western blot method relative to lamin B; how it was run: as §1
T3 sequence (whole entry): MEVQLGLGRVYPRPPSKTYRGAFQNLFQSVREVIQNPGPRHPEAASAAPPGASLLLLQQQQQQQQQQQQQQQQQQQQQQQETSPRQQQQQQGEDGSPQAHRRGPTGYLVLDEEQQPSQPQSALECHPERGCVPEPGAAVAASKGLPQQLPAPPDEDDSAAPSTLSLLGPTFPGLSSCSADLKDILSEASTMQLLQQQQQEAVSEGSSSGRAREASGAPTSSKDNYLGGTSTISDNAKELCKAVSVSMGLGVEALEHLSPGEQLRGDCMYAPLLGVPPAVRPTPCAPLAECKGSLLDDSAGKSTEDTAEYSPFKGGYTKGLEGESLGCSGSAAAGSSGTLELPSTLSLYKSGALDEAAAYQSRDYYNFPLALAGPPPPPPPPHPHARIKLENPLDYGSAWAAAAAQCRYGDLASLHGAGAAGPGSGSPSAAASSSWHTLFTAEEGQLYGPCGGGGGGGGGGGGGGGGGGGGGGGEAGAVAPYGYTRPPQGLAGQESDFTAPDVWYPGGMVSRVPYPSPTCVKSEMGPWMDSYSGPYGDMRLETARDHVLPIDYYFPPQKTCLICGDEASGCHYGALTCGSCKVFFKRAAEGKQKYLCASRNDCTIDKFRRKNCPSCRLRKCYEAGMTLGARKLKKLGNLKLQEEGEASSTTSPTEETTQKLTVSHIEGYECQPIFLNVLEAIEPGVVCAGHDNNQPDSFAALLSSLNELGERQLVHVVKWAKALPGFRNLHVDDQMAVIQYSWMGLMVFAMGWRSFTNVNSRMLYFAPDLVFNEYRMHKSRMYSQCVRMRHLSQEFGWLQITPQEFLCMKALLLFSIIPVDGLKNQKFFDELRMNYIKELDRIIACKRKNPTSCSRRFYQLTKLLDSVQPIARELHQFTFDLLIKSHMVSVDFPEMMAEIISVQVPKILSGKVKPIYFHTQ

[5] = target: T3, Androgen receptor (Homo sapiens); experiment: Downregulation of androgen receptor expression in human MCF7 cells at 1 uM after 6 hrs in presence of proteasome inhibitor MG132 by Western blot method relative to lamin B; how it was run: as §1
[6] = target: T2, Aryl hydrocarbon receptor; experiment: Downregulation of AhR expression in human MCF7 cells at 10 uM after 6 hrs by Western blot method relative to lamin B; conditions: mcf7, 6 h; how it was run: as §1
[7] = target: T2, Aryl hydrocarbon receptor; experiment: Downregulation of AhR expression in human MCF7 cells at 10 uM after 6 hrs in presence of proteasome inhibitor MG132 by Western blot method relative to lamin B; conditions: mcf7, 6 h; how it was run: as §1
[8] = target: T3, Androgen receptor (Homo sapiens); experiment: Downregulation of androgen receptor expression in human MCF7 cells at 3 uM after 6 hrs by Western blot method relative to lamin B; how it was run: as §1

Activity [1]: 99%
Activity [2]: 83%
Activity [3]: 99%
Activity [4]: 78%
Activity [5]: 96%
Activity [6]: 81%
Activity [7]: 107%
Activity [8]: 106%
Structure (SMILES): CCCCCCCCCCNCCOc1ccc(C(CCC)(CCC)c2ccc(O)c(C)c2)cc1C
